Compounds with a hit are over-represented: about 3.1% of the library has one in this group of screens.
PGC1a acetyl inh = inhibitors of PGC1a acetylation signal, primary screen, cell-based, U2OS, AlphaScreen, inhibitor mode | AlphaScreen anti-acetyl-lysine; with virally co-expressed GCN5 acetyltransferase | inhibition, % at 15.6 µM | hit rate 0.17% among 350,000 | AID 651687, 2012;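 active means every replicate shows inhibition of at least 40%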
FGF22 binding = binders of human FGF22 protein, primary screen, FGF22 synaptogenesis inhibitor project, biophysical, thermal shift, single point. Fibroblast growth factor 22 (Homo sapiens), Q9HCT0. hit rate 1.5% among 340,000. recombinant FGF22 thermal shift, SYPRO orange fluorescence; percent of sucrose octasulfate shift, DMSO zero. activity (Tm shift, normalised), % at 9.99 µM;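 active means mean Tm shift, scaled 0 neutral to 100 positive control, at about 1.3% or above, every replicate too, limit read from the data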
Target sequence (Q9HCT0 whole entry, looked up): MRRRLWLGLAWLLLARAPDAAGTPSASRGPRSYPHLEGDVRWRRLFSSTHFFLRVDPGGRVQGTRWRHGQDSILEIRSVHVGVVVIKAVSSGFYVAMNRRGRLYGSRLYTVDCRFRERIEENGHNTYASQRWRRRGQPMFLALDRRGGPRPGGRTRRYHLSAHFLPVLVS
FN deposition inh = inhibitors of fibronectin matrix deposition, primary screen, AH1F cells, Alexa488-fibronectin fluorescence, plate reader; AH1F fibroblasts, overnight; inhibition, % at 12.6 µM; hit rate 0.086% among 350,000; AID 743247, 2014;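 active means mean inhibition across replicates of 30% or more, regardless of how many single replicates reach that level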
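Material: AH1F fibroblast monolayer depositing Alexa488-labelled fibronectin into matrix / Amount: 10000 AH1F cells per well / Signal: fluorescence 485/525 nm / Medium: DMEM, 2% serum / Compound: single dose, pinned / Incubation: 1 h cell adhesion before compound, then overnight fibronectin incubation / Reagent: Alexa488-FN, 24 nM final / Read-out: inhibition of fibronectin deposition signal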
EWS-Fli inh = EWS/Fli-driven NR0B1 reporter inhibitors, primary screen, A673 cells, NR0B1 luciferase, luminescence, MLPCN library. hit rate 0.67% among 350,000. inhibition, % at 12.6 µM. viability-normalised;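 active means mean inhibition of at least 50% after viability correction, with every replicate also passing that limit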;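 further: firefly luciferase signal divided by Alamar Blue viability fluorescence both relative to DMSO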
Env fusion inh = inhibitors of HIV-1 Env-driven cell-cell fusion, primary screen, HeLa-JRFL effector, CEM21 target cells, luciferase. inhibition, % at 12.3 µM. hit rate 1.1% among 360,000;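 active means mean replicate inhibition score of at least 50 and every replicate individually at or above 50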
PAX8 reporter = inhibitors of PAX8-driven TPO luciferase reporter, primary screen, RMG-I cells, single concentration. inhibition, % at 12.6 µM. SteadyGlo, 24 h. hit rate 1.2% among 360,000;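 active means mean replicate inhibition at least 60% with every replicate also reaching 60%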;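 further: luciferase light reporting Pax8 driven TPO promoter activity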
A number is an active result; 0 = inactive; - = not tested or not shown.

SMILES	PGC1a acetyl inh	FGF22 binding	FN deposition inh	EWS-Fli inh	Env fusion inh	PAX8 reporter
O=c1c2ccccc2nc(-c2cccs2)n1-c1ccccc1	0	-	-	-	-	-
O=C(CNC(=O)OCc1ccccc1)Nc1ccc(Br)cc1C(=O)c1ccccc1	0	-	0	-	59	-
CC(=O)N1C[C@@H]2C(c3ccccc3)[C@H](C1)N2C (some centres undefined)	-	-	0	-	-	-
CCOC(=O)[C@]12Cc3cc(C)ccc3[C@H]1N(C1CCCCC1)C(=O)c1cc(OC)ccc12	-	0	0	0	0	104
CCCCc1nc(N2CCNCC2)c(C#N)c2c1CSC(C)(C)C2	0	-	0	-	0	0
Cc1ccc(-n2c(O)c(C=Nc3ccc(S(N)(=O)=O)cc3)c(=O)[nH]c2=O)cc1	0	43	0	0	0	0
CCC(CC)NCc1c[nH]c2ccccc12	-	43	0	0	0	0
Cn1cccc1/C=C1\C(=O)NC(=O)N(CCC2=CCCCC2)C1=O	-	0	0	0	0	0
CCCCn1nnnc1C(CCc1ccccc1)N1CCC(n2c(=O)[nH]c3ccccc32)CC1 (centres undefined)	0	0	0	0	0	81
O=C(Cc1ccccn1)N1CC2(C1)[C@@H](c1ccccc1)[C@@H](CO)N2Cc1ccccn1	0	0	-	0	-	0
CCC(c1nnnn1Cc1ccccc1)N1CCC(n2c(=O)[nH]c3ccccc32)CC1 (centres undefined)	0	0	0	0	55	88
CCCCn1nnnc1C(CCSC)N1CCC(n2c(=O)[nH]c3ccccc32)CC1 (centres undefined)	0	0	0	0	0	0
COc1ccc(C#Cc2ccc([C@H]3[C@H]4CN(C(=O)Cc5cccnc5)CCCCN4[C@H]3CO)cc2)cc1	0	0	-	0	-	0
CCc1nc2ccc(Br)cc2c(=O)n1-c1ccccc1C(F)(F)F	0	-	0	-	0	0
CC(=O)OC1C(O)C(C)OC(OC2C(OC(=O)C3CCC4C(C3)OC3(CC(OC(=O)/C=C/c5ccccc5)C(C)CO3)C43CO3)OC(C)C(O)C2OC(C)=O)C1O (centres undefined)	78	0	0	0	72	104
N#Cc1ccc(-c2ccc([C@H]3[C@H](CO)N4CCCCN(C(=O)Cc5ccccc5)C[C@@H]34)cc2)cc1	0	0	-	0	-	0
CCOc1ccc(-c2cc(C)[n+](CCO)c(-c3ccc(OCC)cc3)c2)cc1	-	0	0	0	0	92
COc1ccc(-c2ccc([C@@H]3[C@@H](CO)N4CCCCN(C(=O)Cc5ccccc5)C[C@H]34)cc2)cc1	0	-	-	-	-	119
O=C(CNC(=O)OCc1ccccc1)NCC(=O)Nc1ccc(Br)cc1C(=O)c1ccccc1	-	-	0	-	0	0
NC(N)=N/N=C/c1cn(-c2ccccc2)nc1-c1cccs1	-	0	35	0	0	0
O=[N+]([O-])c1c(Cl)c(Cl)c(Cl)c(Cl)c1Cl	0	0	0	0	0	0
CCC(c1nnnn1-c1ccc(OC)cc1)N1CCC(n2c(=O)[nH]c3ccccc32)CC1 (centres undefined)	0	0	-	0	0	0
CCOc1ccc(-c2cc(C)[n+](CCc3ccc(OC)c(OC)c3)c(-c3ccc(OCC)cc3)c2)cc1	0	0	0	51	0	92
O=C(Cc1ccccn1)N1CCCCN2[C@@H](CO)[C@@H](c3ccc(-c4ccc(F)cc4)cc3)[C@@H]2C1	0	0	-	0	-	89
COc1cc([C@@H]2c3cc4c(cc3[C@@H](OC)[C@H]3COC(=O)[C@H]23)OCO4)cc(OC)c1O	-	0	0	63	0	0
SMILES	PGC1a acetyl inh	FGF22 binding	FN deposition inh	EWS-Fli inh	Env fusion inh	PAX8 reporter
CN1[C@@H]2CN(CC3CC3)C[C@H]1C2c1ccc(Br)cc1 (some centres undefined)	-	-	0	-	-	-
CCc1ccc(N2C(=O)NC(=O)/C(=C/c3cccn3CCOc3ccc(C)cc3)C2=O)cc1	-	0	0	0	0	0
FC(F)(F)CN1C[C@@H]2C(c3ccc(Br)cc3)[C@H](C1)N2CC1CC1 (some centres undefined)	-	-	0	-	-	-
CCOP(=O)(CCP(=O)(OCC)OCC)OCC.C[CH2][Sn]([Cl])([Cl])[CH2]C	0	0	0	0	0	93
CCC(C)C1NC(=O)C(NC(=O)C(CC(C)C)N(C)C(=O)C2CCCN2C(=O)C(C)O)C(C)OC(=O)C(Cc2ccc(OC)cc2)N(C)C(=O)C2CCCN2C(=O)C(CC(C)C)NC(=O)[C@H](C)C(=O)[C@H](C(C)C)OC(=O)CC1O (some centres undefined)	0	0	0	72	83	95
O=C1CCN(C(=O)Cc2ccccc2[N+](=O)[O-])CC1	0	44	0	0	0	0
COc1ccc(-c2ccc([C@H]3[C@@H](CO)N4CCCCN(C(=O)Cc5ccccc5)C[C@H]34)cc2)cc1	0	0	-	-	-	0
COC(=O)C[C@H]1CC[C@H]2NC[C@H](O)COC[C@@H]2O1	0	0	0	0	0	0
C=CCN1[C@@H]2CN(S(C)(=O)=O)C[C@H]1C2c1ccccc1 (some centres undefined)	-	-	0	-	-	-
CC(C)NC(=O)N1C[C@@H]2N[C@H](C1)C2c1ccccc1 (some centres undefined)	-	-	0	-	-	-
COC(=O)[C@@H]1[C@@H](CO)[C@@H]2Cn3c(ccc(-c4cccc(OC)c4)c3=O)[C@H]1N2C(=O)c1ccccc1F	0	0	-	0	-	0
CCc1ccc(N2C(=O)NC(=O)/C(=C/c3cccn3CCOc3ccc(C(C)CC)cc3)C2=O)cc1 (centres undefined)	-	43	0	0	0	0
CCC(C)C(NC(=O)CCCNC(=O)CCC(=O)OC1O[C@H]2OC3(C)CC[C@H]4[C@H](C)CCC(C1C)C24OO3)C(=O)O (some centres undefined)	-	0	0	0	58	74
C[n+]1c(-c2ccccc2)cc(-c2ccc(O)cc2)cc1-c1ccccc1	0	0	0	0	0	0
Cn1cccc1/C=C1\C(=O)NC(=O)N(Cc2ccccc2Cl)C1=O	-	44	0	0	0	0
CSc1ccc(C(=O)C2CCCN(Cc3cnc(SC)nc3)C2)cc1 (centres undefined)	0	44	0	0	0	0
O=C(Cc1ccncc1)N1CCCCN2[C@H](CO)[C@@H](c3ccc(C#CC4(O)CCCC4)cc3)[C@@H]2C1	0	0	-	-	-	0
O=C(O)[C@@H]1[C@@H](CO)[C@@H]2Cn3c(ccc(C4=CCCCC4)c3=O)[C@H]1N2C(=O)Cc1ccccn1	-	0	0	0	0	0
Cc1cc(-c2ccccc2)cc(-c2ccccc2)[n+]1CCc1ccccc1	0	0	0	0	0	85
N#Cc1c(N2CCNCC2)nc(-c2ccco2)c2c1CCCC2	0	1.9	0	0	0	0
Nc1cc(Cl)c2nonc2c1[N+](=O)[O-]	-	-	0	-	0	76
